The structures appear in SMILES notation.

The assay concerns the target T1, Cystine/glutamate transporter (Homo sapiens, UniProt Q9UPY5).
T1 sequence (Q9UPY5 whole entry): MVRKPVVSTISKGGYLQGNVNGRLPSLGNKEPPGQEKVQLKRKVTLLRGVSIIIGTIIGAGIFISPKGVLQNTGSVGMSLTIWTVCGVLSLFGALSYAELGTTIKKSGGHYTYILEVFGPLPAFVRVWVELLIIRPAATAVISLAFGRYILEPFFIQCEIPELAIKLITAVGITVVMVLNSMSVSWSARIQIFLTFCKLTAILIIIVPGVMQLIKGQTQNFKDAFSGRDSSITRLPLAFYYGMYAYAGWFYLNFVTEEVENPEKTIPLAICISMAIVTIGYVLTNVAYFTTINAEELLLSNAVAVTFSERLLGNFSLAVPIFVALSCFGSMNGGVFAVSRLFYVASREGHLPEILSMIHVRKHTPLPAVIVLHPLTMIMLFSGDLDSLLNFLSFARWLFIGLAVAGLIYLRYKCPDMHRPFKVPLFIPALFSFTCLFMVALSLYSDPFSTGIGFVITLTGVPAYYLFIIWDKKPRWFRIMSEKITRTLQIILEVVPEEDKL
The assay is described as follows: Inhibition of xc-cystine-glutamate antiporter-mediated cystine uptake in human U87 cells using L-[14C]cystine as substrate after 15 mins by liquid scintillation counting. Format: cell-based, U-87MG ATCC. The gist of the method: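 U87 human glioblastoma-astrocytoma cells, seeded at 0.067 × 10^6 per well and grown 6 days to confluency. Washed with pre-warmed sodium-free choline-chloride uptake buffer (HEPES 10 mM, pH 7.4), then given 80 µM L-[14C(U)]-cystine at 37 °C with or without inhibitor at various concentrations. Uptake stopped by three ice-cold washes, cells lysed in 0.1 N NaOH, counts normalized to protein.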
The IC50 is the concentration that gives 50% inhibition. A lower IC50 goes with inhibition by little substance. With `N[C@@H](C(=O)O)c1ccc(C(=O)O)cc1`, the IC50 was over 1000 µM. Next, `COC(=O)c1cc(C#Cc2ccc(S(=O)(=O)Nc3ccccn3)cc2)ccc1O`: over 1000 µM; `O=C(O)c1cc(C#Cc2ccc(S(=O)(=O)Nc3ccccn3)cc2)ccc1O`: 30 µM. Molecule `COC(=O)c1cc(/C=C/c2ccc(S(=O)(=O)Nc3ccccn3)cc2)ccc1O` displayed an IC50 of 900 µM. Regarding `O=C(O)c1cc(/C=C/c2ccc(S(=O)(=O)Nc3ccccn3)cc2)ccc1O`, half-maximal inhibition (IC50) required 70 µM. Next, `COC(=O)c1cc(CCc2ccc(S(=O)(=O)Nc3ccccn3)cc2)ccc1O`: over 1000 µM; `O=C(O)c1cc(CCc2ccc(S(=O)(=O)Nc3ccccn3)cc2)ccc1O`: 700 µM. Then `O=C(O)c1cccc(C#Cc2ccc(S(=O)(=O)Nc3ccccn3)cc2)c1`, with 75 µM. The molecule `O=C(O)c1cccc(CCc2ccc(S(=O)(=O)Nc3ccccn3)cc2)c1` registered an IC50 of 920 µM. Next, `O=C(O)c1cc(/N=N/c2ccccc2)ccc1O`: 200 µM.

`O=C(O)c1cc(C#Cc2ccccc2)ccc1O` showed a 50% inhibitory concentration (IC50) of 150 µM. As for `O=C(O)c1cccc(C#Cc2ccccc2)c1`, 270 µM corresponded to half-maximal inhibition (IC50). Next, `N[C@H](C(=O)O)c1ccc(C(=O)O)cc1`: 15 µM; `Nc1ccc(O)c(C(=O)O)c1` [MESALAMINE]: over 1000 µM; `Nc1ccc(S(=O)(=O)Nc2ccccn2)cc1` [SULFAPYRIDINE]: over 1000 µM. Next, `O=C(O)c1cc(/N=N/c2ccc(S(=O)(=O)Nc3ccccn3)cc2)ccc1O` [SULFASALAZINE]: 30 µM; `Cc1cccnc1NS(=O)(=O)c1ccc(C#Cc2ccc(O)c(C(=O)O)c2)cc1` [SUSALIMOD]: 70 µM.
